Test results: ChEMBL document CHEMBL2407081, “Discovery of potent, isoform-selective inhibitors of histone deacetylase containing chiral heterocyclic capping groups and a N-(2-aminophenyl)benzamide binding unit” (J Med Chem, 2013)
Calls of active or inactive are those of the source. No cut-off for these calls is given here.

Columns and labels:
[1] = Lipophilicity, log D of the compound at pH 7.4; assay type: physicochemical; conditions: buffer
HCT-116 = assay: Cytotoxicity against human HCT116 cells assessed as growth inhibition by measuring cellular ATP level after 72 hrs by cell-titer glo assay; assay type: functional, cell-based; conditions: HCT-116, 72 h
Cytochrome P450 3A4 [2] = biological target: T1, Cytochrome P450 3A4 (Homo sapiens, UniProt P08684); assay: Inhibition of CYP3A4 (unknown origin) using vivid green as substrate; assay type: ADME
Jurkat [3] = assay: Cell cycle arrest in human Jurkat cells assessed as accumulation at G2/M phase at 10 uM after 24 hrs by FITC/propidium iodide staining-based FACS flow cytometric analysis (reference value: 13.2%); assay type: functional
How it was run: (§1)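 HeLa and Jurkat human cells were cultured for 24 h with compound at two concentrations. The control was an equal volume of the DMSO diluent. Cellular DNA and protein content were then measured by flow cytometry, and the percentage of cells in sub-G1, G0/G1, S and G2/M was read out.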

Jurkat [4] = assay: Cell cycle arrest in human Jurkat cells assessed as accumulation at sub-G1 phase at 1 uM after 24 hrs by FITC/propidium iodide staining-based FACS flow cytometric analysis (reference value: 6.8%); assay type: functional; how it was run: as §1
Jurkat [5] = assay: Cell cycle arrest in human Jurkat cells assessed as accumulation at S phase at 10 uM after 24 hrs by FITC/propidium iodide staining-based FACS flow cytometric analysis (reference value: 15.3%); assay type: functional; how it was run: as §1
Cytochrome P450 2C19 = Cytochrome P450 2C19 (Homo sapiens, UniProt P33261); assay: Inhibition of CYP2C19 (unknown origin); assay type: ADME
Jurkat [6] = assay: Cell cycle arrest in human Jurkat cells assessed as accumulation at G0/G1 phase at 1 uM after 24 hrs by FITC/propidium iodide staining-based FACS flow cytometric analysis (reference value: 55.5%); assay type: functional; how it was run: as §1
[7] = biological target: Histone deacetylase 3/NCoR1 (Homo sapiens) (UniProt O15379+O75376); assay: Inhibition of recombinant HDAC3-NCoR1 (unknown origin) assessed as slow tight binding at 0.02 to 20 uM; assay type: protein-complex assay
Cytochrome P450 2D6 = Cytochrome P450 2D6 (Homo sapiens, UniProt P10635); assay: Inhibition of CYP2D6 (unknown origin); assay type: ADME
Cytochrome P450 3A4 [8] = biological target: T1, Cytochrome P450 3A4; assay: Inhibition of CYP3A4 (unknown origin) using vivid red as substrate; assay type: ADME
A549 = assay: Cytotoxicity against human A549 cells assessed as growth inhibition by measuring cellular ATP level after 72 hrs by cell-titer glo assay; assay type: functional, cell-based; conditions: A549, 72 h
[9] = Octanol-water partition coefficient, log p of the compound; assay type: physicochemical

T1 sequence (P08684 whole entry): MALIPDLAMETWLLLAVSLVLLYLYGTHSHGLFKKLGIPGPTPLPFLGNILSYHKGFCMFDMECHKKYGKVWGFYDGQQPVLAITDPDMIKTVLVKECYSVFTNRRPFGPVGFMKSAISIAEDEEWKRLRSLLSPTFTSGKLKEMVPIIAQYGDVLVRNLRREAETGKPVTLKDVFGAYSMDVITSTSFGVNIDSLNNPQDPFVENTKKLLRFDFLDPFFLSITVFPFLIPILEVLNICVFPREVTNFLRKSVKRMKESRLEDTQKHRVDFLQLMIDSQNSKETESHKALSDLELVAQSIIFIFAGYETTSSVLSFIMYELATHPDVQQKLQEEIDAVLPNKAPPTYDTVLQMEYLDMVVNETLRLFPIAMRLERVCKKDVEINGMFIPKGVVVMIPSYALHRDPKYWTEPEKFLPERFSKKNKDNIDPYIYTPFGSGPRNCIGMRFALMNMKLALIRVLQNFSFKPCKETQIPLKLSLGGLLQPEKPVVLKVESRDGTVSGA
Sequence of Cytochrome P450 2C19 (P33261 whole entry): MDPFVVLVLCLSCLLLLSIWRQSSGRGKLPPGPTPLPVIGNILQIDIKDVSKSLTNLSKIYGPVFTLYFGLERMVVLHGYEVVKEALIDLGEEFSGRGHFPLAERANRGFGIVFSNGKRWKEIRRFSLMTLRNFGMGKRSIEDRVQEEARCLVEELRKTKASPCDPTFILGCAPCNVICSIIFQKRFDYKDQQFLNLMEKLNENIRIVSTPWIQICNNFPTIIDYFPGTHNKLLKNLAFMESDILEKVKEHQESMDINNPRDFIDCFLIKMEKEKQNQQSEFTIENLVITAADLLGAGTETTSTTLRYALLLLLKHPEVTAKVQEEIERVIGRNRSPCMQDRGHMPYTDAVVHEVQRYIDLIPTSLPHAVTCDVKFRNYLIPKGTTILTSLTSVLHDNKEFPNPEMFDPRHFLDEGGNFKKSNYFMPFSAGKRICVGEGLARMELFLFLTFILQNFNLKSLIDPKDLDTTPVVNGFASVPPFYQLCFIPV
Sequence of Cytochrome P450 2D6 (P10635 whole entry): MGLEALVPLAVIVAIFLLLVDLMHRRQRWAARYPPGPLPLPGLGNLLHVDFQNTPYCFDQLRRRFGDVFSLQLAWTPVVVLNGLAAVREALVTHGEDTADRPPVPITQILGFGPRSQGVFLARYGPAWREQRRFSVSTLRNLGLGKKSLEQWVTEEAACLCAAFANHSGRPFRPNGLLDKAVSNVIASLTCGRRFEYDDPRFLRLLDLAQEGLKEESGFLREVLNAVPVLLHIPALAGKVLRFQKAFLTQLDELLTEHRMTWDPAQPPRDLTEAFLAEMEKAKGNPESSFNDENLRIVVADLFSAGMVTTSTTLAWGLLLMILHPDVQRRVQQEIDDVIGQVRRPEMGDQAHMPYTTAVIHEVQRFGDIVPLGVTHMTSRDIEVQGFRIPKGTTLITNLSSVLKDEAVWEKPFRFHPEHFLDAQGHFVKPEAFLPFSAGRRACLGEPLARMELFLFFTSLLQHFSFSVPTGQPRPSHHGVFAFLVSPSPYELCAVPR

logD [1]: 4.24
IC50 (Cytochrome P450 3A4 [2]): 16 µM
IC50 (Cytochrome P450 2C19): 32 µM
inhibition [7]: Active
IC50 (Cytochrome P450 2D6): 0.08 µM
IC50 (Cytochrome P450 3A4 [8]): 25 µM
logP [9]: 4.65
SMILES: Nc1ccccc1NC(=O)c1ccc(CNC2=N[C@@H](c3ccccc3)CS2)cc1
IC50 (HCT-116): 2.17 µM
Activity (Jurkat [3]): 16.9%
Activity (Jurkat [4]): 36.6%
Activity (Jurkat [5]): 35.1%
Activity (Jurkat [6]): 48.1%
IC50 (A549): 5.78 µM
